Assay outcomes as filed in PubChem.
OX1R antag-1 – antagonists of human orexin 1 receptor; O43613; CHO/OX1R cells, Fluo-8 calcium fluorescence, orexin A; inhibition, % at 5 µM; 0.43% of 330,000 active;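 active = inhibition above its plate's threshold, mean inhibition of all tested compounds on the plate plus 3 SD, cut at about 37% in these data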
TAAR1 antagonist – human TAAR1 antagonism; 1.5% of 360,000 active; Q96RJ0; CHO RD-HGA16 TAAR1, Fluo-8 calcium fluorescence, antagonist; AID 624466; inhibition, % at 3 µM;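 active = inhibition above a per-plate cutoff, the mean inhibition of test compounds on that plate plus 3 SD, cut at about 49% in these data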
Target sequence (Q96RJ0 whole entry, looked up): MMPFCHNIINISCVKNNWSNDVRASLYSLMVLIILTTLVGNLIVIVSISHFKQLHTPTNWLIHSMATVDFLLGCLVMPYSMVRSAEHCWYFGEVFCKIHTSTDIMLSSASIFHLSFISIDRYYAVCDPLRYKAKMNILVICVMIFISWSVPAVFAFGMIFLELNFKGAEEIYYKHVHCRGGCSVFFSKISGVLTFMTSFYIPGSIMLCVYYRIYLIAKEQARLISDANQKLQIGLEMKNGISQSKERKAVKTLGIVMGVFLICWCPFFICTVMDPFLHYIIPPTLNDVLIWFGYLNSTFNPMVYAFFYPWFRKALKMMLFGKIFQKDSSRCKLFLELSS
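Test system: hTAAR1-expressing CHO RD-HGA16 cells, Gα16-coupled; Probe or stimulus: EC80 β-phenethylamine stimulus; Compound dosing: single nominal final test compound concentration of 3 µM; Timing: 140 s kinetic read after compound, 140 s after agonist; Signal: Fluo-8 calcium-sensitive fluorescence; Measure: % inhibition of agonist calcium response; Controls: DMSO and EC80 PEA controls.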
GalR3 antagonist – antagonists of human GalR3; O60755; HEK293 GalR3-CNG cAMP membrane potential fluorescence; galR3 body fused to GalR1 C-terminus; inhibition, % at 3 µM; 0.44% of 360,000 active; AID 651719;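 active = inhibition above the screen-wide average plus 3 SD, cut at about 13% in these data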;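 also: forskolin and galanin both at EC90 stimulate the cells; cAMP rise reported by CNG channel membrane potential dye signal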
Target sequence (O60755 1-299 limits assumed): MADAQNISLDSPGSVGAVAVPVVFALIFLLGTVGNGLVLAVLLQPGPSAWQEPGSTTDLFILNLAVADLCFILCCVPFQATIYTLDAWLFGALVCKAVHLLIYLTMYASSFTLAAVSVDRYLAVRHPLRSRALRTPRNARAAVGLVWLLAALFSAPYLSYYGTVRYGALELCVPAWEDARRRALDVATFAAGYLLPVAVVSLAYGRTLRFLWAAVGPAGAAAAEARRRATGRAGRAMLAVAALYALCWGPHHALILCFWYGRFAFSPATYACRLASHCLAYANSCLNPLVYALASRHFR
CHO parental Ca – counter-screen: ATP calcium response change in parental CHO cells; parental CHO-K1, ATP-induced calcium, Fluo-8 fluorescence; inhibition, % at 5.6 µM; 0.63% of 330,000 active;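 active = inhibition above that plate's mean sample inhibition plus 3 SD, cut at about 26% in these data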
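Assay system: untransfected parental CHO cell line. Also added: ATP agonist challenge. Dosing: one dose, 5.6 µM nominal. Measured by: Fluo-8 fluorescence. Read-out: % inhibition. Benchmarks: ATP wells versus no-ATP DMSO wells. Repeats: no replicates.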
OX1R antag-2 – OX1R (human) antagonism. OX1R-expressing cells, FRET antagonist read-out. O43613. inhibition, % at 6.6 µM. 1.8% of 330,000 active; in the data active = inhibition mostly above about 38%, no sharp cut-off; inactive = mostly below about 40%
TAAR1 ag – human TAAR1 agonism. CHO RD-HGA16 TAAR1, Fluo-8 calcium fluorescence; vehicle wells 0%, saturating PEA agonist 100%. 0.99% of 360,000 active. Q96RJ0. activation, % at 3 µM;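 active = activation above the mean activation of all test compounds in the run plus 3 SD, cut at about 38% in these data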
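System: CHO-derived RD-HGA16 cells with stable Gα16 and human TAAR1 / Times: 17-24 h plating, Fluo-8 75 min 37 °C, 30 min RT / Technique: calcium-sensitive Fluo-8 signal, excitation 470-495, emission 515-575 nm / Measure: % activation relative to PEA EC100 response / Benchmarks: DMSO and PEA EC100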
TAAR1 ag confirm – confirmation of human TAAR1 agonists; shares compounds with TAAR1 ag; CHO RD-HGA16 TAAR1, Fluo-8 calcium fluorescence; scaled: DMSO 0%, maximal phenethylamine 100%; AID 651783; 82% of 2,400 active; activation, % at 3 µM;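 active = activation above a cutoff set at the run's mean compound activation plus 3 SD, cut at about 39% in these data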
Ga16 nonsel ag – nonselective agonist in parental cells, TAAR1 agonist counter-screen. shares compounds with TAAR1 ag. CHO-Ga16 parental, Fluo-8 calcium fluorescence; normalized to maximal ATP response, DMSO zero. activation, % at 3 µM. 50% of 2,400 active. AID 651787;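 active = activation above the run cutoff, the mean activation over all tested wells plus 3 SD, cut at about 12% in these data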
TAAR1 desens – TAAR1 response desensitization, agonist counter-screen. shares compounds with TAAR1 ag. CHO RD-HGA16 hTAAR1, Fluo-8 calcium, beta-PEA response inhibition. inhibition, % at 3 µM. 46% of 2,400 active. AID 651951;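 active = inhibition above the run cutoff, the mean inhibition of all test compounds plus 3 SD, cut at about 49% in these data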;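 also: beta-PEA stimulus applied at its EC80; loss of beta-PEA calcium signal after compound pretreatment read as receptor desensitization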
Ga16 nonsel ant – nonselective Ga16 antagonist in TAAR1 agonist counter-screen. shares compounds with TAAR1 ag. CHO-Ga16 ATP-induced calcium, Fluo-8 fluorescence. inhibition, % at 3 µM. 39% of 2,400 active. AID 651952;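 active = inhibition above the plate's mean compound inhibition plus 3 SD, computed per plate, cut at about 22% in these data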
Each line names hits and unclear results; the compound was inactive in the other large screens (follow-up assays come after a bar, where shown). Sampled rows, rich in hits. Any-hit rate of the full collection: about 4.3%.

COc1ccc(C[C@@H]2CN3C(=NC[C@@H]3C)N2CCNC(=O)c2ccc(C)c(Br)c2)cc1	TAAR1 ag 45 | TAAR1 ag confirm 54 | Ga16 nonsel ag 15 | TAAR1 desens inactive | Ga16 nonsel ant inactive
CCOC1=C2CN(S(=O)(=O)c3ccccc3)[C@H](c3ccccc3)C[C@H]2n2c(=O)n(-c3ccccc3)c(=O)n2C1	none (no result: OX1R antag-1, CHO parental Ca, OX1R antag-2)
O=C(CSc1ncccn1)Nc1cccc(S(=O)(=O)N2CCOCC2)c1	none
C=CCc1cc(OC)ccc1OCCOCCN1CCc2ccccc2C1	TAAR1 ag 48 | TAAR1 ag confirm 56 | Ga16 nonsel ag inactive | TAAR1 desens inactive | Ga16 nonsel ant inactive
c1ccc(C2(CN3CCNC[C@H]3Cc3cccc4ccccc34)CC2)cc1	TAAR1 ag 44 | TAAR1 ag confirm 47 | Ga16 nonsel ag 19 | TAAR1 desens inactive | Ga16 nonsel ant 26
CCOC(=O)C1CCCN(C(=O)c2ccc3c(c2)OCO3)C1 (configuration not stated)	none
COc1cc(CNc2ncnc3c2ncn3[C@H]2CN(CCc3ccccc3)C[C@@H](CO)O2)cc(OC)c1OC	TAAR1 ag 59 (no result: OX1R antag-1, CHO parental Ca, OX1R antag-2) | TAAR1 ag confirm 64 | Ga16 nonsel ag inactive | TAAR1 desens inactive | Ga16 nonsel ant inactive
CCN1CCN(c2ccc(S(=O)(=O)N3CCCCC3)cc2NC(=O)c2ccc([N+](=O)[O-])s2)CC1	none
CCn1ncc(C2=NOC(C(=O)NCC(C)C)C2)c1C (configuration not stated)	none
COc1cccc(C(=O)Nc2ccc(NC(=O)Cc3ccccc3)cc2)c1	TAAR1 ag 82 | TAAR1 ag confirm 102 | Ga16 nonsel ag 23 | TAAR1 desens 67 | Ga16 nonsel ant inactive
Cc1ccc(C(=O)NCC(=O)OCC(=O)c2ccc3c(c2)NC(=O)CO3)cc1	none
Cc1ccc(S(=O)(=O)n2ccc(OC(=O)c3cccs3)n2)cc1	TAAR1 ag 99 | TAAR1 ag confirm 81 | Ga16 nonsel ag 45 | TAAR1 desens inactive | Ga16 nonsel ant inactive
COC(=O)C[C@H]1c2ccccc2S(=O)(=O)N1Cc1ccc(OC)cc1	none
CCCCCCCCN1C(=O)[C@@H](CC(=O)N2CCN(C(=O)c3ccco3)CC2)C[C@@]2(C(=O)OC)C1=C[C@H](C(C)(C)C)O[C@@H]2C	none (no result: OX1R antag-1, CHO parental Ca, OX1R antag-2)
O=[N+]([O-])c1ccc(N2CCCCC2)nc1N1CCCCC1	none
Fc1cccc(CCN2CCNC[C@H]2Cc2cccc3ccccc23)c1	TAAR1 ag 68 | TAAR1 ag confirm 80 | Ga16 nonsel ag 16 | TAAR1 desens inactive | Ga16 nonsel ant 27
Cc1cc(NC(=O)Cc2ccccc2)nc2c1c(=O)oc1ccccc12	none
O=C(O)c1ccc(N/N=C/C=C/c2ccccc2[N+](=O)[O-])cc1	TAAR1 ag 65.5 | TAAR1 ag confirm 51.1 | Ga16 nonsel ag 21.1 | TAAR1 desens 53.0 | Ga16 nonsel ant 35.5
O=C(O)C1C2C=CC(C2)C1C(=O)NCCC1=CCCCC1 (configuration not stated)	TAAR1 antagonist 71, TAAR1 ag 72 | TAAR1 ag confirm 89 | Ga16 nonsel ag inactive | TAAR1 desens 84 | Ga16 nonsel ant inactive
CCc1ccc(OCC(=O)NNC(=O)c2cc3ccccc3o2)cc1	TAAR1 antagonist 71, CHO parental Ca 53, TAAR1 ag 75 | TAAR1 ag confirm inactive | Ga16 nonsel ag inactive | TAAR1 desens inactive | Ga16 nonsel ant inactive
COC(=O)CC#C[C@@H](C)[C@H](NS(=O)(=O)c1ccc(C)cc1)C(C)(C)C	none (no result: OX1R antag-1, CHO parental Ca, OX1R antag-2)
O=C(CN1CCN(c2ccccc2)CC1)Nc1ccccc1C(=O)NCCc1ccccc1	TAAR1 antagonist 88, TAAR1 ag 76 (no result: OX1R antag-1, CHO parental Ca, OX1R antag-2) | TAAR1 ag confirm 82 | Ga16 nonsel ag inactive | TAAR1 desens 75 | Ga16 nonsel ant 32
O=S(=O)(NC1=NCCC1)c1cccc(NC(=S)NCCc2ccccc2)c1	TAAR1 ag 62.4 | TAAR1 ag confirm inactive | Ga16 nonsel ag inactive | TAAR1 desens inactive | Ga16 nonsel ant inactive
Nc1nonc1-n1nnc(C(=O)N/N=C/c2cccs2)c1-c1ccc2c(c1)OCO2	TAAR1 antagonist 66, TAAR1 ag 141 | TAAR1 ag confirm 122 | Ga16 nonsel ag 81 | TAAR1 desens 65 | Ga16 nonsel ant 28
CCOC(=O)c1cc(C#N)c(N2CCCNCC2)nc1C(F)(F)F	none
O=C(NCCc1ccccc1)c1cc(-c2ccco2)on1	TAAR1 ag 47 | TAAR1 ag confirm 44 | Ga16 nonsel ag inactive | TAAR1 desens inactive | Ga16 nonsel ant inactive
COc1ccc(-c2sc3ccc(N4CCOCC4)cc3c2C#CCCO)cc1	none
CC(NC(=O)Cc1ccc(-c2ccccc2)cc1)c1ccccc1 (configuration not stated)	TAAR1 ag 60 | TAAR1 ag confirm inactive | Ga16 nonsel ag 18 | TAAR1 desens inactive | Ga16 nonsel ant inactive
CC(=O)Nc1ccc(Oc2ccc([N+](=O)[O-])cc2Cl)cc1	none
O=C(c1ccccc1)c1coc(-c2ccccc2)c1	none (no result: OX1R antag-1, CHO parental Ca, OX1R antag-2)
Cc1ccsc1/C=N/NC(=O)c1nnn(-c2nonc2N)c1-c1ccc2c(c1)OCO2	none
Cc1cc(NC(=O)CN(C)S(=O)(=O)c2cnc[nH]2)ccc1Br	none
Cc1cccc(N2CCN(C(=S)Nc3ccc4nc(N5CCN(C)CC5)cc(C)c4c3)CC2C)c1 (configuration not stated)	TAAR1 antagonist 85, TAAR1 ag 93 | TAAR1 ag confirm 103 | Ga16 nonsel ag 44 | TAAR1 desens 94 | Ga16 nonsel ant 35
O=C(CN1C(=O)NC2(CCCCC2)C1=O)N1CCN(S(=O)(=O)c2cccc(F)c2)CC1	none
CN(C)c1ccc(-c2csc(C(O)c3ccc(F)cc3)n2)cc1 (configuration not stated)	TAAR1 antagonist 91, TAAR1 ag 77 (no result: OX1R antag-1, CHO parental Ca, OX1R antag-2) | TAAR1 ag confirm 90 | Ga16 nonsel ag 59 | TAAR1 desens 98 | Ga16 nonsel ant 73
O=C(O)CCCCCn1c(SCC(=O)Nc2ccc(F)cc2)nc2ccsc2c1=O	none
CCc1cc(=O)oc2cc(C)c(CN3CCCC(C)C3)c(O)c12 (configuration not stated)	TAAR1 ag 51 | TAAR1 ag confirm 82 | Ga16 nonsel ag inactive | TAAR1 desens inactive | Ga16 nonsel ant inactive
